The source of these data is ChEMBL document CHEMBL1153408, “Molecular modeling studies and in vitro bioactivity evaluation of a set of novel 5-nitro-heterocyclic derivatives as anti-T. cruzi agents” (2009).

Format in all cases: functional
The test system of assay [1] is Trypanosoma cruzi. Nature of the assay: Antitrypanosomal activity against Trypanosoma cruzi Y epimastigotes assessed as parasite growth at 10 ug/ml after 24 hrs. The gist of the method:
(§1)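 Y strain epimastigotes grown in LIT medium (pH 7.2, 10% FBS, 2% hemoglobin). Compounds dissolved in DMSO and diluted into LIT. Parasites added at an initial 10^6/mL and incubated at 28 °C for 24 h. Cells counted in a Neubauer chamber at 0 h and 24 h, in triplicate. Growth % = (L24 − L0) × 100/L0.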

Assay [2] deals with Trypanosoma cruzi. Kind of assay: Antitrypanosomal activity against Trypanosoma cruzi Y epimastigotes assessed as parasite growth at 20 ug/ml after 24 hrs. The gist of the method: as §1
The subject of assay [3] is Trypanosoma cruzi. Kind of assay: Antitrypanosomal activity against Trypanosoma cruzi Y epimastigotes assessed as parasite growth at 1 ug/ml after 24 hrs. The gist of the method:
as §1

Take `O=C(N/N=C/c1ccc([N+](=O)[O-])s1)c1ccc(O)cc1`: the Activity in the assay with Trypanosoma cruzi [1] is recorded as 56.6%.
In the case of `O=C(N/N=C/c1ccc([N+](=O)[O-])s1)c1ccc(Cl)cc1`, the “Parasite growth over 24 h” value in the assay on Trypanosoma cruzi [2] was 0%. For the same compound, in the assay on Trypanosoma cruzi [3], the Parasite growth is given as 4%. The Activity in the assay on Trypanosoma cruzi [1] was found to be 0%.
As to `O=C(Cn1ccnc1[N+](=O)[O-])NCc1ccccc1` [BENZNIDAZOLE], the “Parasite growth over 24 h” value in the assay on Trypanosoma cruzi [2] was 3%. For the same compound, in the assay with Trypanosoma cruzi [1], the Activity turned out to be 30%.
For the compound `O=C(N/N=C/c1ccc([N+](=O)[O-])s1)c1ccc(C(F)(F)F)cc1`, the “Parasite growth over 24 h” value with Trypanosoma cruzi [2] turned out to be 0%. Also, the Parasite growth in the assay on Trypanosoma cruzi [3] was 28.4%. Moreover, the Activity in the assay with Trypanosoma cruzi [1] was found to be 0%.
Turning to `O=C(N/N=C/c1ccc([N+](=O)[O-])o1)c1ccc(Cl)cc1`, in the assay on Trypanosoma cruzi [2], the “Parasite growth over 24 h” value is reported as 0%. The Parasite growth with Trypanosoma cruzi [3] was 0%. The Activity with Trypanosoma cruzi [1] worked out at 0%.
As for `COc1ccc(C(=O)N/N=C/c2ccc([N+](=O)[O-])s2)cc1`, the “Parasite growth over 24 h” value in the assay with Trypanosoma cruzi [2] was 0%. Also, in the assay with Trypanosoma cruzi [3], the Parasite growth is 100%. In the assay with Trypanosoma cruzi [1], the Activity came out at 0%.
For the compound `N#Cc1ccc(C(=O)N/N=C/c2ccc([N+](=O)[O-])s2)cc1`, the Activity in the assay on Trypanosoma cruzi [1] came to 0%.
As to `NS(=O)(=O)c1ccc(C(=O)N/N=C/c2ccc([N+](=O)[O-])s2)cc1`, the “Parasite growth over 24 h” value in the assay on Trypanosoma cruzi [2] stood at 19%. Also, in the assay on Trypanosoma cruzi [3], the Parasite growth stood at 16%. The Activity in the assay with Trypanosoma cruzi [1] is given as 18.2%.
On the same counts, the results for `O=C(N/N=C/c1ccc([N+](=O)[O-])s1)c1ccccc1` are 0%, 13% and 57.3%.
Taken in the same sequence, the figures for `CN(C)c1ccc(C(=O)N/N=C/c2ccc([N+](=O)[O-])s2)cc1` were 0%, 10% and 43.6%.
Taken in the same sequence, the figures for `O=C(N/N=C/c1ccc([N+](=O)[O-])o1)c1ccccc1` were 0%, 0% and 0%.
